An excerpt weighted towards active compounds, which were near 12% of everything screened.
CHOP inhibitor: inhibitors of CHOP promoter induction, primary screen, cell-based, unfolded protein response, luciferase reporter. AID 2732, 2010. CHO-K1 CHOP-promoter luciferase, tunicamycin-induced, 15-18 h. 220,000 compounds, 3.8% hits. inhibition, % at 10 µM;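 active = compounds that reduced the stress-induced luciferase reporter signal by more than about 70% of percent inhibition, limit read from the data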;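 note: 0% = tunicamycin plus vehicle and 100% = wells without tunicamycin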
Autophagy HCS: autophagy modulators in MEF cells, primary screen, imaging, high-content, MEF GFP-LC3 | MEF GFP-LC3 puncta imaging; test concentration mostly 10 µM | calls only at 10 µM (by protocol) | 190,000 compounds, 0.98% hits | AID 463193, 2010;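 active = percentage of spot-positive cells more than 3 SD above its plate mean, without a fluorescence outlier flag or 80% toxicity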;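 note: spot-positive cell cutoff set from DMSO-treated cells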
L major viab: Leishmania major promastigote growth inhibition, primary screen; AID 1063, 2008; Leishmania major promastigotes, resazurin fluorescence viability; inhibition, % at 10 µM; 200,000 compounds, 9% hits; in the data active = inhibition above about 50%;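 note: promastigotes grown with compound for 44 hours at 28 °C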
bCat nuc transl: modulators of beta-catenin nuclear translocation, primary screen, imaging, HeLa cells, immunofluorescence, high-content; nuclear translocation activity, % at 5 µM; 190,000 compounds, 0.3% hits;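 active = nuclear translocation activity above 50% at 5 µM, with a well cell count of 50 or more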;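 note: per-cell ratio of nuclear to cytoplasmic median beta-catenin stain intensity; plate controls were DMSO negative control for no effect and GSK-3 inhibitor IX positive control for full effect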
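Signal – beta-catenin immunofluorescence imaging with DAPI · Test system – human HeLa cell line · Dosing – 5 µM primary single dose, 0.1% DMSO, 0.02–20 µM confirmation series · Measure – % activation, nuclear-to-cytoplasmic median beta-catenin signal ratio per cell · Incubation – 24 h compound exposure at 37°C, 5% CO2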
Dynein cargo inh: inhibitors of GR-EGFP nuclear translocation, primary screen, dynein cargo transport inhibitor project, imaging, high-content, 3617.4 mouse cells | test concentration mostly 20 µM; stimulated with dexamethasone, 1 µM; hits give low values | z-score, hits read low | 220,000 compounds, 0.47% hits;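 active = plate z-score of nuclear minus cytoplasmic receptor signal below a set negative limit, without overly bright fluorescence or cell loss, cut at about -3.5 in these data, passing the limit was not always enough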;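 note: z-score of nuclear minus cytoplasmic ring GR-EGFP intensity difference per well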
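Schedule: 48 h induction, then 1 h compound, then 30 min agonist, 37 °C. Buffer or medium: tetracycline-free induction medium containing charcoal-stripped FBS. Reagent: 1.0 µM final dexamethasone stimulus. Evaluation: nuclear versus cytoplasmic GR-EGFP signal, averaged per well. Signal: high-content fluorescence imaging after fixation.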
MT stabilize HCS: microtubule stabilizers in HeLa cells, primary screen, imaging, high-content imaging; 200,000 compounds, 0.83% hits; AID 2205, 2009; HeLa tubulin immunostaining HCS, 24 h; share of cells brighter than vehicle mean+2SD; % tubulin-high responders, % at 10 µM;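 active = plate Z-score above 3 for both tubulin-high and condensed-nucleus cell shares, with cell loss under 80%, at 10 µM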;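 note: anti alpha tubulin signal scored within the nucleus-defined area of each cell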
An asterisk follows results filed as active; i = inactive; . = no result shown; + = active, no number.

SMILES | CHOP inhibitor | Autophagy HCS | L major viab | bCat nuc transl | Dynein cargo inh | MT stabilize HCS
COc1ccc(S(=O)(=O)N2CCCC(C(=O)NCc3ccco3)C2)cc1Cl (stereo unspecified) | -8.7 | i | -1.4 | . | -0.499 | 1.2
COc1cccc(N2CC(C(=O)Nc3ccc(C(=O)OC(C)C)cc3)CC2=O)c1 (stereo unspecified) | 22.8 | i | 10.0 | -0.1 | 2.19 | 3.1
Cc1ccc(Cl)cc1NC(=S)N(Cc1cccs1)C1CCCC1 | 81.9* | i | -0.7 | -1.3 | -0.00351 | 1.9
CCOc1cc(-c2nc(-c3ccccc3)c(-c3cc([N+](=O)[O-])ccc3C)[nH]2)ccc1O | 43.7 | i | 35.5 | -3.4 | -0.0583 | 1.9
CCc1ccc(C(=O)NC(CCSC)C(=O)OC)cc1 (stereo unspecified) | -2.1 | i | -6.7 | -2.3 | -0.585 | 5.7
Cc1nc2ccccn2c1C(=O)/C=C/c1ccc(F)cc1 | -58.7 | i | 86.3* | 10.9 | 0.662 | 6.9
COC(=O)c1ccc2c(=O)n(CC3CCCO3)c(SCC(=O)Nc3ccccc3Cl)nc2c1 (stereo unspecified) | 45.1 | i | 0.8 | . | 0.118 | 2.8
O=c1c2ccccc2nc(COc2ccccc2)n1/N=C/c1cn[nH]c1-c1ccccc1 | 85.1* | i | 51.1* | -1.7 | -0.337 | 6.1
CC(C)(C)C(=O)N1CCN(c2ccc([N+](=O)[O-])c(-n3nc(-c4ccccc4)c4ccccc4c3=O)c2)CC1 | 26.5 | i | 57.3* | -3.3 | -0.744 | 5.0
CN(Cc1ccccc1)S(=O)(=O)c1ccc(N2CCOCC2)nc1 | 15.0 | . | . | -2.2 | -0.8 | .
N#Cc1ccc(/C=N/N=C(N)N)cc1 | 20.6 | i | 78.7* | -3.4 | 2.4 | 2.3
O=[N+]([O-])c1ccc(OCCCCN2CCCCC2)cc1 | -20.4 | i | 88.7* | -0.4 | -0.202 | 2.4
COc1cc(C2C(C#N)=C(N)N(Nc3ccccc3)C3=C2C(=O)CC(C)(C)C3)ccc1OCc1cccc(F)c1 (stereo unspecified) | 8.9 | i | 56.4* | 3.4 | 1.79 | 5.5
COc1cccc(-c2cc(=O)c3cc(NC(=O)c4ccccc4)ccc3[nH]2)c1 | -42.7 | i | -3.0 | . | -0.0953 | 15.2
CCOc1ccc(S(=O)(=O)N2CCN(Cc3ccccc3)CC2)c2cccnc12 | 6.8 | i | 4.2 | -1.4 | 0.533 | 4.0
c1nc2n(n1)C1=C(CCCC1)C1(CCCCC1)N2 | 19.4 | i | 30.6 | -1.5 | 1.86 | 3.1
[N-]=[N+]=CC(=O)C(c1ccccc1)(c1ccccc1)c1ccccc1 | 24.4 | . | . | 1.3 | 0.24 | .
O=C(CCCCn1c(=O)c2ccccc2n(CC(=O)Nc2cccc(F)c2)c1=O)NCc1ccco1 | 13.9 | i | 4.5 | 0.8 | -0.997 | 2.4
CCOc1c(Cl)cc(CNCC(C)C)cc1Cl | 10.4 | i | 67.7* | . | 0.579 | 5.0
CNC(=O)CCc1nc(-c2ccc(C(C)(C)C)cc2)no1 | 93.5* | i | -1.9 | 0.0 | 0.778 | 4.6
Cc1cc(N2CCCCCC2)nc2ccccc12 | -7.6 | i | 90.7* | -2.6 | 0.234 | 2.6
C[C@@H](C(=O)Nc1nc(-c2ccccn2)cs1)N1C(=O)C2CCCCC2C1=O (stereo partly specified) | 11.9 | i | 100.3* | -4.2 | -0.478 | 2.5
C/C(Cl)=C\Cn1c(O)c(N=NC(N)=S)c2ccccc21 | -22.1 | i | 4.4 | -1.5 | -0.408 | 3.0
Cc1cccc(N=C2NC(=O)S/C2=C\c2ccco2)c1 | 72.4* | i | 7.2 | 1.4 | -0.747 | 4.3
COc1ccccc1/C=C/C1(C(=O)NC2CCCC2)CC(=O)N1c1ccc(F)cc1 (stereo unspecified) | 40.0 | i | 84.8* | -0.1 | -0.276 | 19.5*
SMILES | CHOP inhibitor | Autophagy HCS | L major viab | bCat nuc transl | Dynein cargo inh | MT stabilize HCS
Cc1ccc(CNc2nc(-c3cccs3)nc3ccccc23)cc1 | 61.9 | i | 76.5* | -4.8 | 0.193 | 2.0
CNC(=S)N=Nc1c(O)[nH]c2ccc(C(C)C)cc12 | 92.8* | i | 4.6 | -1.7 | 0.582 | 6.6
COc1cccc2c(SCC(=O)N/N=C/c3ccc(O)cc3O)cc(C)nc12 | 23.1 | i | 19.9 | -1.9 | -0.155 | 3.2
CC(=O)C1=C(C)NC(SCC(=O)c2ccc(F)cc2)=C(C#N)C1c1ccco1 (stereo unspecified) | 36.0 | i | 5.5 | 0.7 | -0.882 | 3.8
CCOc1ccc(NC(=S)N2CCC(C(N)=O)CC2)cc1 | -18.0 | i | -5.4 | -2.9 | -0.348 | 1.6
CCOC(=O)C1(CCC(C)C)CC(CSc2nc3ccccc3[nH]2)OC1=O (stereo unspecified) | 89.3* | i | 3.8 | -4.5 | 0.525 | 1.0
Cc1ccsc1/C=N/NC(=O)CNC(=O)c1cccc([N+](=O)[O-])c1C | 13.6 | i | 11.1 | 1.1 | 1.78 | 4.2
O=C(CN1C(=O)C2CCCCC2C1=O)Nc1nc(-c2ccccn2)cs1 (stereo unspecified) | 49.2 | i | 20.4 | -2.7 | 1.19 | 1.5
CC(=O)C1=C(O)C(=O)N(c2ccc(C)cc2)C1c1ccc([N+](=O)[O-])cc1 (stereo unspecified) | 18.6 | i | -2.3 | -0.5 | 0.754 | 3.5
Cc1ccc(N(C)S(=O)(=O)c2cccc(C(=O)Nc3nc4ccccc4[nH]3)c2)cc1 | -36.9 | i | 90.0* | 2.9 | 0.19 | 6.0
COc1ccccc1NC(=S)N(Cc1ccco1)Cc1cc2cc(C)c(C)cc2[nH]c1=O | -38.4 | i | 36.5 | 63.5* | -0.314 | 7.5
COc1ccc(CN2C(=O)/C(=C/c3ccncc3)SC2=S)cc1 | 11.5 | i | 67.8* | -0.4 | 0.0794 | 8.7
COc1ccc(NCC(=O)n2c(C)c(C)c3ccccc32)cc1 | 11.6 | i | -3.7 | 40.7 | -0.53 | 20.0*
COc1ccc(NC2=CC(=O)CC(c3ccccc3)C2)c(OC)c1 (stereo unspecified) | 9.9 | i | 3.7 | 82.1* | -1.18 | 31.8*
CC(C)CCN1CCN(Cc2cccs2)CC1CCO (stereo unspecified) | 31.0 | i | -0.5 | -2.4 | 0.193 | 1.2
N#CC1=C(SCC(=O)c2ccccc2)NC2=C(C(=O)CCC2)C1c1ccco1 (stereo unspecified) | -53.0 | i | 16.9 | 171.4* | 1.63 | 34.1
Cc1c(C(=O)N2CCC(Cc3ccccc3)CC2)cccc1[N+](=O)[O-] | 46.9 | i | 13.9 | -0.1 | 1.07 | 2.3
COc1cc(C(=O)O/N=C(\N)c2ccncc2)cc(OC)c1OC | -8.6 | i | 82.1* | 0.7 | -0.279 | 2.7
COCCOC(=O)c1[nH]c2c(c1C)C(=O)CC(c1ccco1)C2 (stereo unspecified) | . | i | 31.9 | 66.3* | 1.16 | 9.8
CC(C)Cn1c(N)c(C(=O)COC(=O)c2ccc(O)cc2)c(=O)n(C)c1=O | 28.7 | i | -1.8 | 1.2 | -0.57 | 3.7
N#Cc1ccc(Sc2nc3ccccc3[nH]2)cc1C#N | 16.3 | i | 35.2 | -4.8 | 2.37 | 4.0
COc1ccc(C(=O)OCC(=O)Nc2sccc2C(N)=O)cc1OC | 14.6 | . | . | 0.2 | 0.281 | .
CC1C/C(=C\c2cccnc2)C(=O)/C(=C/c2cccnc2)C1 (stereo unspecified) | 102.0* | i | 100.3* | -0.5 | -6.37* | 31.8*
